# Data from ChEMBL document CHEMBL4513216, “Probing the Open Global Health Chemical Diversity Library for Multistage-Active Starting Points for Next-Generation Antimalarials” (ACS Infect Dis, 2020).
# Assay: Toxicity liver stage against HepG2, at 10uM
# Assay type: cell-based
# Design: test concentration 10 uM, cell line HepG2-A16-CD81EGFP
# Conditions: human, HepG2-A16-CD81EGFP cells; read-out: INHIBITION
# How it was run: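 Uninfected HepG2-A16-CD81EGFP cells, 3 × 10^3 per well, 1536-well, plated on prespotted compound at 10 μM final, parasite-free screening media added to match infected plates; puromycin 10 μM positive, DMSO 0.5% negative; run in parallel with 48 h PbLuc assay at 37 °C, 5% CO2; viability by CellTiter-Glo luminescence, normalized to controls.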
row,SMILES,cytotoxicity at 10 µM [%]
1,COCc1n[nH]c2c1CN(C(=O)c1ccncc1)C2,16.6
2,COc1ccc(-c2c(C)nn3c(=N)c(C#N)n[nH]c23)cc1OC,8.29
3,COc1ccc(-c2noc(CN3CCN(c4cnccn4)CC3)n2)cc1,6.58
4,COCC(=O)N1CC[C@H]2C[C@@H](c3nnc(C4CC4)o3)O[C@@H]2C1,-6.77
5,O=C(NCC1CCCO1)C1CCN(Cc2nc(C3CC3)no2)CC1 (stereo not given),1.11
6,COCC1CCCN(C(=O)c2cc(Cn3ccc4ccccc43)[nH]n2)C1 (stereo not given),-11.5
7,Cc1nc(N2CCOCC2)nc2c1CCN(Cc1nccn1C)CC2,-125
8,Cc1ccc(CN2C[C@@H](C(=O)O)[C@H](c3ccccn3)C2)o1,-3.88
9,Cc1cc(C)c(CNC(=O)NCC2COCCO2)c(=O)[nH]1 (stereo not given),-3.81
10,CCOCC1CC2(CCN(C(=O)c3ccc4ccccc4n3)CC2)CO1 (stereo not given),3.79
11,CC(C)c1nsc(N2CCOCC2)n1,-11
12,CN1CCN(C(=O)c2cccc(CN3CCOCC3)c2)CC1,2.46
13,O=S(=O)(NCCc1cn2ccccc2n1)N1CCOCC1,-3.98
14,CCn1nccc1CN(C)C(=O)Cn1nc(C)cc1C,6.18
15,COc1ccc(F)cc1C(=O)N1CCCC(n2nc(C)nc2C)C1 (stereo not given),3.05
16,Cc1cc(C)n(CCCNC(=O)[C@@H](C)NC(=O)OC(C)(C)C)n1,-8
17,O=S(=O)(CCNCc1cccc2c1OCCO2)N1CCOCC1,-10.9
18,COC(C)(C)CNC(=O)N1CCCC1c1c(C)n[nH]c1C (stereo not given),1.76
19,Cc1cc(NC(=O)NCCc2ccc3c(c2)OCCO3)n(C)n1,-0.838
20,COCCNC(=O)C1CCCN1S(=O)(=O)c1sc(=O)[nH]c1C (stereo not given),2.17
21,CC(C)CCN1CCCC12Cc1ccccc1CNC2=O (stereo not given),7.61
22,Nc1nccnc1C1CN(C(=O)c2cnc(C3CC3)nc2)CCO1 (stereo not given),-27

row,SMILES,cytotoxicity at 10 µM [%]
1,CC(=O)NCC(=O)NC1CCc2nccn2C1 (stereo not given),-6.99
2,CCCc1nc(C)c(C(=O)NS(=O)(=O)c2ccc(C#N)cc2)s1,-12
3,CNC(=O)C1Cc2ccccc2CN1CCC#N (stereo not given),6.35
4,COc1ccc([C@@H](C)n2ccnc2-c2cc3n(n2)CCCNC3)cc1,-8.48
5,CC(C)c1noc(-c2ccc(NC(=O)NCC(O)C(C)C)cc2)n1 (stereo not given),-7.03
6,O=C(NC[C@]12COC[C@H]1CN(Cc1nccs1)C2)c1ccsc1,4.09
7,CN(CCc1ccncc1)C(=O)C1CSCN1C(=O)CC(C)(C)C (stereo not given),10.2
8,CN(C)CC1CN(c2ncnc3ccsc23)CCO1 (stereo not given),12
9,Cc1ccc(C(CC(=O)O)NC(=O)CCc2cccs2)cc1 (stereo not given),-4.32
10,OCCC1CN(c2ncnc3[nH]cnc23)CCN1Cc1ccccc1F (stereo not given),17
11,O=C1CCC2(CCN(Cc3ccc(F)cc3Cl)CC2)CN1CCO,5.29
12,CC(C(=O)N1CCCC1)S(=O)(=O)Cc1nc(C(C)(C)C)no1 (stereo not given),8.18
13,Cc1ccc(F)c(C(=O)Nc2cccc(CCN3CCCC3)c2)c1,0.0833
14,CCCc1cc(NCc2noc(COC)n2)n2nccc2n1,6.48
15,Cc1ccc(O)c(CN(Cc2ccccc2)Cc2nccs2)n1,0.31
16,Cc1nc(C(=O)N2CC(C)Sc3ccccc32)cs1 (stereo not given),-3.71
17,COCC(=O)N1CCCC(c2nc(N)ncc2-c2cccc(F)c2)C1 (stereo not given),-0.6
18,Cc1cnn(CC2CCCN2Cc2nnc(Cc3ccccc3)o2)c1 (stereo not given),-11.7
19,O=C(NCC1CC1)[C@@H]1CCO[C@@H]2CCN(Cc3ccc(F)cc3)C[C@H]21,1.42
20,COc1ccnc(N2CCN(C(=O)CN3CCOCC3)CC2)n1,-0.819
21,Cc1cc(C)c2[nH]c(C(=O)NCCN3CCCC3=O)c(C)c2c1,2.49
22,COc1ccc(-n2cc(CNC(=O)c3cc[nH]n3)nn2)cc1,-4.71

row,SMILES,cytotoxicity at 10 µM [%]
1,NC(=O)c1ccc(N2CCN(CCCc3cn[nH]c3)CC2)cc1,-153
2,COc1ccc(OC)c(-n2cnnc2CN)c1,-4.4
3,Cc1ccc(C(O)CNC(=O)CCCc2ccccn2)o1 (stereo not given),0.166
4,FC(F)(F)c1[nH]nc2c1CN(Cc1ccccc1)CC2,11.8
5,Cn1ncc2c(N3CCN(C(=O)c4ccsc4)CC3)ncnc21,-9.27
6,COc1ccc(OCc2nc(C(=O)N3CC(O)C3)co2)cc1,-9.29
7,CCN(Cc1cccc2c1OCO2)C(=O)Nc1ccccn1,-21.7
8,CC(C)(C)OC(=O)NC1CCCN(Cc2cccc(O)c2)C1 (stereo not given),-45.3
9,Cc1ccc(OC2CCN(CCn3cncn3)CC2)cc1,-1.67
10,CC(C)c1ncc2c(n1)CN(c1ncnc3[nH]ccc13)CC2,-3.28
11,COCCC(=O)NC(C)(C(N)=O)c1cccc(Cl)c1 (stereo not given),17.7
12,CS(=O)(=O)c1cccc(C(N)c2ccc(F)c(F)c2)c1 (stereo not given),6.62
13,CCC1CN(CC(=O)NCCOC)CCO1 (stereo not given),-12.9
14,CCC(CC)C(=O)NCCC(=O)N1CCN(c2ccccn2)CC1,4.65
15,CS(=O)(=O)N1CCC(O)(Cn2c(C3CC3)nc3ccccc3c2=O)CC1,3.06
16,CS(=O)(=O)NC1CCN(CCOCc2ccccc2)CC1,2.84
17,CS(=O)(=O)N1CCC(NC(=O)COc2ccc(Cl)c(Cl)c2)CC1,-6.46
18,O=C(Cn1nc(-c2cccs2)ccc1=O)N1CCCCCC1,-2.7
19,CO[C@@H]1CCN(S(=O)(=O)N(C)C)[C@@H]2CN(Cc3cccnc3)C[C@@H]21,-1.91
20,COCC(=O)N1CC[C@H]2C[C@H](c3nnc(C4CC4)o3)O[C@@H]2C1,4.85
21,COC(=O)C1CCCN1CC(=O)NCc1ccc(OCC(N)=O)cc1 (stereo not given),7.45
22,Cn1ccc2c(C(=O)N3CCC4(CCOC4)C3)cccc21 (stereo not given),-152

row,SMILES,cytotoxicity at 10 µM [%]
1,O=C(CSC1CCCC1)N1CCN(c2ccc(-n3cncn3)nn2)CC1,6.93
2,FC(F)(F)c1cccc(OC2CCN(Cc3ccccn3)CC2)c1,-0.609
3,CN1CC2(CCN(Cc3cccc(C#N)c3)CC2)CC1=O,-0.145
4,O=C(CC1CN(Cc2ccccc2)CCO1)Nc1ccccc1F (stereo not given),-2.05
5,O=C(CCc1cn[nH]c1)N1C[C@H](CO)C[C@H](CN2CCOCC2)C1,2.72
6,CN(C)C(CNC(=O)c1cccc(C(N)=O)c1)c1ccccc1Cl (stereo not given),-4.83
7,CCOc1ccc(CN2CC[C@](C)(O)C(C)(C)C2)cn1,5.88
8,CC(C)CCCC(C)NC(=O)c1ccc(OCC(N)=O)cc1 (stereo not given),10.2
9,COc1ccc(-c2csc3c2c(N)nc(=O)n3CCCN(C)C)cc1,-54
10,Cc1cc(F)ccc1CN1CCCC(O)(CN2CCCC2)C1 (stereo not given),-5.19
11,CNC(=O)N1CCC(=Cc2ccccc2)CC1,-1.52
12,CC(C)c1noc(C(C)N2CCN(CCO)CC2)n1 (stereo not given),-2.26
13,c1cnnc(NCC2CN(CCn3cncn3)CCO2)c1 (stereo not given),-3.16
14,CNc1cccc(C2CCCN(C(=O)c3cccnc3)C2)n1 (stereo not given),-16.6
15,Cc1cccc(N2N=C(C(=O)NC(C)Cn3cccn3)CCC2=O)c1 (stereo not given),0.479
16,CN(C)C1CCN(C(=O)NCc2ccccc2Cn2cncn2)CC1,-8.15
17,COC(=O)[C@@H]1Cc2ncn(C(C)C)c2CN1S(=O)(=O)Cc1ccccc1,-2.51
18,CS(=O)(=O)N1CCc2nc(NC(=O)Nc3c(F)cccc3F)sc2C1,-10.4
19,COCC1CC2(CCN(Cc3ccncc3)CC2)CN1C(C)C (stereo not given),1.73
20,CC(=O)N(C)Cc1ncn2c1CN(C(=O)C1CCCO1)CCC2 (stereo not given),-101
21,O=C(Nc1ncc[nH]1)c1cc(-c2cccnc2)n[nH]1,5.69
22,CCN(Cc1c(C)nn(CC)c1C)S(=O)(=O)c1cnn(C)c1,4.98

row,SMILES,cytotoxicity at 10 µM [%]
1,Cc1c(C2=NS(=O)(=O)N(C)C(C(=O)Nc3ccc(Br)cc3)=C2)cnn1C,11.7
2,CN(C)CCCNC(=O)C1CC(=O)N(c2n[nH]c3cccc(F)c23)C1 (stereo not given),-5.92
3,CC(C)C(=O)NC1CCN(CCO)CC1,-8.84
4,CC[C@H]1CN2CC[C@H]1C[C@@H]2CNC(=O)Nc1cccc(C#N)c1,-0.201
5,COCCN(C)C[C@@H]1CN(C(=O)c2ccc(O)c(Cl)c2)C[C@@H]1CO,10.5
6,CC(=O)N1CCC2(CC1)CNc1ccc(F)cc12,1.63
7,CNC(=O)c1cc(NC(=O)Nc2cnn(CC(C)C)c2)ccc1F,-3.79
8,O=C1CC2(CCN(CC3CCOC3)CC2)c2ccccc2N1CC1CC1 (stereo not given),-9.61
9,COc1cc(NC(=O)NC2CC2)ccc1N1CCOC1=O,-6.44
10,COc1ccccc1NC(=O)N1CCCC1c1ccco1 (stereo not given),-4.78
11,Cc1ccc(C(=O)N2C[C@@H]3OCCN(C)[C@@H]3C2)cn1,-68.3
12,Cc1ccc(C(=O)N2C[C@H](OCc3cccnc3)[C@H]3COC[C@H]32)cn1,-1.52
13,Cn1c(=O)c2c(n3ncnc13)NC(=O)CC2c1cccc(F)c1 (stereo not given),2.05
14,CCN1CCN(CC(C)(O)c2cccc(C(F)(F)F)c2)CC1 (stereo not given),-11.4
15,CC(C)Cc1nc(OCC(N)=O)c(C#N)c2c1CCCC2,-9.53
16,O=C(CN(Cc1ccccc1)CC1CCOCC1)NC(=O)NC1CC1,-6.49
17,CCc1c(C)nc(C)nc1N1C[C@@H](CN(C)CCN(C)C)[C@@H](CO)C1,-2.07
18,Cc1cc(C)nc(N2CCC(C(=O)Nc3ccc(C(C)C)cc3)CC2)n1,-3.02
19,CC(NC(=O)NCC1(N2CCCCC2)CCCCC1)c1nncn1C (stereo not given),-9.78
20,Cn1ccc(C(=O)Nc2nccn2Cc2ccccc2Cl)cc1=O,-1.92
21,Cc1noc(C)c1CN1C[C@@H](NC(=O)N(C)C)[C@H](C(C)C)C1,5.35
22,CC(NCc1cccc(S(=O)(=O)N(C)C)c1)c1ccccn1 (stereo not given),-10.5
